Screening results from PubChem BioAssay.
This is one part of a sample in which hits are shown more often than they occur.
PfGluPho inh = PfG6PD (Plasmodium falciparum) enzyme inhibition. PfGluPho enzyme, NADPH resazurin-diaphorase fluorescence. inhibition, % at 20 µM. 350,000 compounds, 0.78% hits;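 active means inhibition reaching at least a set limit at 20 µM in the primary screen, cut at about 59% in these data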
G6PDH counter = counter-screen for G6PDH assay hits: L. mesenteroides G6PDH inhibition | inhibition, % at 5 µM | AID 1020 | Purified L. mesenteroides G6PDH, diaphorase/resazurin coupled fluorescence, 45 min | 200,000 compounds, 0.12% hits
Diaph inh CS = inhibits diaphorase or chemically oxidizes, flagging diaphorase assay artifacts; 190,000 compounds, 0.69% hits; diaphorase resazurin-to-resorufin fluorescence, NADH, 16 min; bacterial (C. kluyveri) enzyme, not human; inhibition, % at 20 µM;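 active means primary screen inhibition at 20 µM above a set limit, cut at about 50% in these data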
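Assay system: diaphorase enzyme from Clostridium kluyveri. Quantity: enzyme working solution with 0.14 U/mL diaphorase. Schedule: reaction incubation of 16 min at room temperature. Technique: resorufin fluorescence, excitation 544 nm, emission 590 nm. Controls: No-NADH positive control and DMSO neutral control.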
Diaphorase act = activates diaphorase or chemically reduces, flagging diaphorase assay artifacts. Diaphorase/resazurin coupled assay, resorufin fluorescence, 16 min; stronger effect = higher value; 1 = vehicle wells, 0 = NADH-free wells. activation factor at 20 µM. 190,000 compounds, 0.005% hits;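 active means diaphorase activity raised at least twofold by the compound at 20 µM; inactive means activation factor below 2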
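Material: purified diaphorase enzyme from Clostridium kluyveri; Also added: 0.114 mM NADH and 0.1 mM resazurin, final amounts; Doses: single compound dose of 20 µM, 1% DMSO final; Times: 16 min enzyme reaction, ambient temperature; Detection: resorufin fluorescence, excitation 544 nm, emission 590 nm; Measure: increased resorufin signal from activators or reducing compounds.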
L major viab = reduces viability of Leishmania major promastigotes; resazurin fluorescence viability; inhibition, % at 10 µM; 200,000 compounds, 9% hits; AID 1063;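 further: promastigotes grown with compound for 44 hours at 28 °C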
DTT redox prof = compounds producing H2O2 with reducing agent – biochemical, NIH compound library profiling, artefact control for MLSCN library redox annotation, primary screen | DTT-dependent redox cycling H2O2, phenol red/HRP absorbance; 100% = 100 µM peroxide control, 0% = buffer | activation, % at 10 µM | 200,000 compounds, 0.03% hits | AID 878;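 active means activation of at least 50% relative to the plate's high and low controls in the primary single-dose screen; inactive means activation below 50%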;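 further: compound incubated with DTT at 0.8 mM final as the reducing agent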
A number is an active result; i = inactive; nt = no result shown. Unless noted, no stated cut-off is given here; in the data, active means inhibition above about 50%; inactive means the rest.

SMILES	PfGluPho inh	G6PDH counter	Diaph inh CS	Diaphorase act	L major viab	DTT redox prof
CCOc1ccc(S(=O)(=O)NCCCN2CCOCC2)cc1	i	i	i	i	92.0	i
c1ccc2c(c1)nc1n2CCN1CCN1CCCC1	i	nt	nt	nt	nt	nt
COC(=O)C1=CN(C2CC2)C=C(C(=O)OC)C1c1ccc(C(F)(F)F)cc1	i	i	i	i	88	i
CC1CCCN(C(=O)Cc2cn(Cc3cccc(Cl)c3)c3ccccc23)C1 (centres undefined)	i	i	i	i	96.6	i
Cc1ccc(NC(=S)N(Cc2ccco2)C2CCN(C(C)C)CC2)cc1	i	i	i	i	i	i
CCOc1ccc(-n2cc(C(=O)Nc3cccc(C)n3)c3cc(OC)c(OC)cc3c2=O)cc1	i	nt	nt	nt	i	i
Cn1cc(CN2CCN(CCc3ccccc3)C(CCO)C2)cn1 (centres undefined)	i	i	i	i	i	i
S=c1[nH]cc(-c2ccccc2)n1-c1ccccc1	i	i	i	i	i	i
CN(C)CCNC(=S)NC1CCCCC1	i	i	i	i	i	i
O=C(CNC(=O)c1ccccc1Br)N/N=C/c1cc(Br)ccc1O	i	i	i	i	58	i
Cc1ccccc1Nc1nc(N)nc(COC(=O)c2cccc(S(=O)(=O)N(C)C)c2)n1	i	i	i	i	66	i
Cc1ccc2[nH]c3c(c2c1)CCN1C(=O)OC(C)(C)C31C (centres undefined)	i	i	i	i	i	i
CC1(C)CC(=O)C2=C(C1)Nc1ccccc1NC2c1ccc(F)c(F)c1 (centres undefined)	i	nt	nt	nt	nt	nt
Cn1c2c(c(=O)n(C)c1=O)C(C(F)(F)F)(C(F)(F)F)N=C(c1ccc(Cl)cc1)N2	i	i	i	i	100	i
C=CCC(C(=O)OC)(C(=O)OC)c1ccccc1[N+](=O)[O-]	i	i	i	i	i	i
CCOc1ccc(C(=O)Nc2ccc(N3CCN(C)CC3)cc2)cc1	i	nt	nt	nt	nt	nt
COc1ccc(OC)c(NC(=O)C2=C(C)Nc3ncnn3C2c2cccs2)c1 (centres undefined)	i	i	i	i	i	i
Cc1ccc(NC(=S)N2CCN(Cc3ccc4c(c3)OCO4)CC2)c(C)c1	i	nt	nt	nt	89	i
COc1ccccc1/C=C/CN1CCCC(CCC(=O)NCc2ccc(F)c(F)c2)C1 (centres undefined)	i	i	i	i	i	i
Cc1c(C(=O)Nc2ccc3c(c2)OCCO3)sc2nc(-c3ccccc3)cn12	i	i	i	i	56	i
COC(=O)c1cc(OC)c(OC)cc1NC(=S)N1CCOCC1	i	nt	nt	nt	nt	nt
O=C(/C=C/c1ccc([N+](=O)[O-])cc1)OCC(=O)N1CCCC1	i	nt	nt	nt	nt	nt
CCCCN(C)C(=O)c1cc2cc3ccc(OC)cc3nc2o1	i	nt	nt	nt	nt	nt
CCN(CC)CCn1c(=N)n(CCOc2ccccc2)c2ccccc21	i	i	i	i	93	i
CN(C(=S)NC(=O)C12CC3CC(CC(C3)C1)C2)c1ccc(O)cc1	103	nt	nt	nt	nt	nt
SMILES	PfGluPho inh	G6PDH counter	Diaph inh CS	Diaphorase act	L major viab	DTT redox prof
CCCc1cc(C(=O)N(C)CC(=O)Nc2ccc(OCC)c(OCC)c2)sc1C	i	nt	nt	nt	nt	nt
COc1ccc(CC(=O)Nc2sc3c(c2C(N)=O)CCCC3)cc1	i	nt	nt	nt	nt	nt
O=C1/C(=C/c2cccnc2)CCC/C1=C\c1cccnc1	i	i	i	i	100.5	i
CN1CCN(C(=S)c2cn(Cc3cccc(F)c3)c3ccccc23)CC1	i	i	i	i	i	i
CCNc1nc(SCCOc2ccc(Br)cc2)nc(N(C)C)n1	i	i	i	i	58	i
CCOc1cc(N2CCOCC2)c(OCC)cc1NS(=O)(=O)c1ccc2c(c1)CC(=O)N2	i	nt	nt	nt	nt	nt
COc1ccc(-c2cn(-c3ccc(Br)cc3)c3[n+]2CCS3)cc1	i	i	i	i	100.0	i
CCc1ccc2[nH]c(=O)c(CN(Cc3ccc4c(c3)OCO4)Cc3nnnn3C3CCCC3)cc2c1	i	i	i	i	97	i
O=C1c2cc(CO)cc(O)c2C(=O)c2c(O[C@@H]3OC(CO)[C@@H](O)[C@@H](O)[C@@H]3O)cccc21 (some centres undefined)	i	nt	nt	nt	nt	nt
CC(C)C(=O)N1CCN(c2ccc([N+](=O)[O-])cc2Cl)CC1	i	i	i	i	50	i
CCN(CC)CCOC(=O)C1(c2ccc([N+](=O)[O-])cc2)CCCC1	i	nt	nt	nt	nt	nt
O=C1c2c(O)cccc2C(C2OC(CO)[C@@H](O)[C@H](O)[C@H]2O)c2cc(CO)cc(O)c21 (some centres undefined)	i	nt	nt	nt	nt	nt
Cc1nonc1OCCNCc1c(C(=O)N2CCCCCCC2)nc2ccc(Cl)cn12	i	i	i	i	i	i
O=C(Nc1ccc(N2CCCCC2)c(S(=O)(=O)Nc2ccccc2Cl)c1)c1cccnc1	i	nt	nt	nt	nt	nt
COc1cc(CNCC(C)C)c(Br)cc1OCC(=O)NCc1ccccc1	i	i	i	i	96	i
Cc1noc(/C=C/c2cccs2)c1S(=O)(=O)N1CCC(C(=O)NCCCN2CCCC(C)C2)CC1 (centres undefined)	i	i	i	i	96	i
O=C(COC(=O)CNC(=O)c1ccc(Cl)cc1)Nc1ccc2c(c1)OCCO2	i	i	i	i	57	i
O=C(NCCc1ccccc1)c1cnn2c(C(F)F)cc(C3CC3)nc12	i	i	64	i	i	i
Cn1cc(/C=C(\NC(=O)c2ccccc2Cl)C(=O)NCCCn2ccnc2)c2ccccc21	i	nt	nt	nt	nt	nt
CCCCOc1ccc(C(=O)OC2CC(C)N(C)CC2C)cc1 (centres undefined)	i	i	i	i	97.5	i
CCOC(=O)C1CCN(Cc2ccc(O)c3ncccc23)CC1	i	50	73	i	95	i
COc1cc(CNCCN(C)C)c(Br)cc1OCC(=O)NCc1ccccc1	i	i	i	i	99	i
Cc1ccc(C)c(N2CCN(c3nnnn3-c3ccccc3)CC2)c1	i	i	i	i	63	i
NNc1nc2c(Cl)ccc(Cl)c2s1	i	i	i	i	98	i
O=C(OCC(=O)C12CC3CC(CC(C3)C1)C2)c1cccnc1Cl	i	i	i	i	60	i
O=C(N/N=C/c1cn(-c2ccccc2)nc1-c1cc2ccccc2o1)c1ccncc1	i	i	i	i	i	i
Cc1c(/C=N/NC(=O)c2cccnc2)c2ccccn2c1C(=O)c1ccc(F)cc1	nt	i	i	i	53	i
Cc1nc2ccc(NC(=O)COc3ccccc3C)cc2s1	i	i	i	i	i	i
CCOC(=O)C(C(=O)OCC)C(C(=O)OCC)N1CCOCC1 (centres undefined)	i	i	i	i	100	i
